Assay results taken from ChEMBL document CHEMBL5260794, “Synthesis and biological evaluation of a new class of benzothiazines as neuroprotective agents” (Eur J Med Chem, 2017).
Active and inactive are the calls of the source. No cut-off for these calls is given here.

How the values were obtained:
Rattus norvegicus [1] = species on record: Rattus norvegicus; assay: Neuroprotective activity against oxygen glucose deprivation/reperfusion-induced Wistar rat cortical brain assessed as reduction in glutamate release by measuring minimal effective concentration; format: functional
Procedure, shortened: (§1)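 Male Wistar rat cortical slices (400 μm) in oxygenated ACSF, pH 7.4, 1 h at room temperature, then 30 min at 37 °C. OGD for 30 min in glucose-free ACSF with 11 mM sucrose under 95% N₂/5% CO₂. Compound added in the reoxygenation buffer. Glutamate and LDH release measured. Mean ± SEM of at least four experiments, ANOVA with Dunnett test.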

Rattus norvegicus [2] = species on record: Rattus norvegicus; assay: Neuroprotective activity against oxygen glucose deprivation/reperfusion-induced Wistar rat cortical brain assessed as reduction in LDH release relative to control; format: functional; set-up: concentration or dose not given beside the values; procedure, shortened: as §1
Rattus norvegicus [3] = species on record: Rattus norvegicus; assay: Neuroprotective activity against oxygen glucose deprivation/reperfusion-induced Wistar rat cortical brain assessed as concentration required to reduce glutamate release by measuring efficacy window; format: functional; procedure, shortened: as §1
Rattus norvegicus [4] = species on record: Rattus norvegicus; assay: Neuroprotective activity against oxygen glucose deprivation/reperfusion-induced Wistar rat cortical brain assessed as concentration required to reduce LDH release by measuring efficacy window; format: functional; procedure, shortened: as §1
Rattus norvegicus [5] = species on record: Rattus norvegicus; assay: Neuroprotective activity against oxygen glucose deprivation/reperfusion-induced Wistar rat cortical brain assessed as reduction in glutamate release relative to control; format: functional; set-up: concentration or dose not given beside the values; procedure, shortened: as §1
Rattus norvegicus [6] = species on record: Rattus norvegicus; assay: Neuroprotective activity against oxygen glucose deprivation/reperfusion-induced Wistar rat cortical brain assessed as reduction in LDH release by measuring minimal effective concentration; format: functional; procedure, shortened: as §1
SH-SY5Y [7] = assay: Neuroprotective activity against 6-OHDA-induced toxicity in human SH-SY5Y cells assessed as reduction in condensed and fragmented nuclei at 10 uM pretreated for 1 hr followed by 6-OHDA challenge measured after 2 hrs by DAPI staining based assay relative to control; settings: time 3.0 hrs
SH-SY5Y [8] = assay: Neuroprotective activity against glutamate-induced toxicity in human SH-SY5Y cells assessed as reduction in ROS production measured after 24 hrs by DCFH-DA staining based assay; format: functional, cell-based; settings: dose 0.1-10 µM
Procedure, shortened: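 Human SH-SY5Y neuroblastoma cells were preloaded with DCFH-DA (5 μM, 30 min) and washed in PBS. They were then pretreated for 1 h with compound (0.1-10 μM; DMSO stock diluted in PBS, final DMSO <0.01%) and challenged with glutamate (50 mM). Fluorescence (ex 485/em 535 nm) was read at 24 h and expressed as % inhibition of glutamate-induced ROS. Data are mean ± SEM of 4 experiments run in triplicate or quadruplicate.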

SH-SY5Y [9] = assay: Neuroprotective activity against glutamate-induced toxicity in human SH-SY5Y cells assessed as cell viability at 0.01 uM pretreated for 1 hr followed by glutamate challenge measured after 24 hrs by MTT assay; format: functional; settings: time 25 hrs, read-out: Activity
SH-SY5Y [10] = assay: Neuroprotective activity against glutamate-induced toxicity in human SH-SY5Y cells assessed as increase in S phase cells at 0.01 uM pretreated for 1 hr followed by glutamate challenge measured after 24 hrs by propidium staining based flow cytometry; format: functional, cell-based; settings: time 25.0 hrs
Procedure, shortened: (§2)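 Cells seeded 2.5 x 10⁵ cells/mL, pretreated with compound 1 h, then glutamate 50 mM for 24 h. Cells fixed in 70% ethanol (30 min, 4 °C), kept at -20 °C for at least 24 h, stained with propidium iodide and run on flow cytometer (563-607 nm band-pass). At least 1x10⁴ cells acquired per sample; sub-G0/G1 peak taken as apoptotic. Mean ± SEM, 4 independent experiments.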

SH-SY5Y [11] = assay: Neuroprotective activity against 6-OHDA-induced toxicity in human SH-SY5Y cells assessed as increase in cell viability at 0.01 uM pretreated for 1 hr followed by 6-OHDA challenge measured after 2 hrs by MTT assay; format: functional, cell-based; settings: time 3.0 hrs
Procedure, shortened: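 SH-SY5Y cells (RPMI 1640, 10% FBS, 37 °C, 5% CO2, used in exponential growth) seeded 8 x 10⁴ cells/mL, attached 24 h, pre-incubated with compound 1 h, then 6-OHDA 55 μM for 2 h (6-OHDA freshly dissolved in nitrogen-gassed 5 μM ascorbic acid). Controls received medium with 5 μM ascorbic acid. Viability by MTT. Mean ± SEM of 4 independent experiments, each in triplicate or quadruplicate.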

SH-SY5Y [12] = assay: Neuroprotective activity against glutamate-induced toxicity in human SH-SY5Y cells assessed as reduction in sub G0/G1 phase cells at 0.01 uM pretreated for 1 hr followed by glutamate challenge measured after 24 hrs by propidium staining based flow cytometry; format: functional, cell-based; settings: time 25.0 hrs; procedure, shortened: as §2
SH-SY5Y [13] = assay: Neuroprotective activity against glutamate-induced toxicity in human SH-SY5Y cells assessed as reduction in cell shrinkage at 0.01 uM pretreated for 1 hr followed by glutamate challenge measured after 24 hrs by phase-contrast light microscopic analysis; format: functional, cell-based; settings: time 25.0 hrs
Procedure, shortened: (§3)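 SH-SY5Y cells pretreated with compound 1 h, then glutamate 50 mM for 24 h. Morphology examined and photographed by phase-contrast microscopy. Scored on USP 28 grade scale 0-4, with grades based on cell rounding, loss of intracytoplasmic granules, lysis and empty areas between cells. Control wells received medium only.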

SH-SY5Y [14] = assay: Neuroprotective activity against glutamate-induced toxicity in human SH-SY5Y cells assessed as reduction in condensed and fragmented nuclei at 0.01 uM pretreated for 1 hr followed by glutamate challenge measured after 24 hrs by DAPI staining based assay (reference value: 16.9 +/- 1.5%); format: functional, cell-based; settings: time 25.0 hrs
SH-SY5Y [15] = assay: Neuroprotective activity against 6-OHDA-induced toxicity in human SH-SY5Y cells assessed as condensed and fragmented nuclei at 0.01 uM pretreated for 1 hr followed by 6-OHDA challenge measured after 2 hrs by DAPI staining based assay relative to control; format: functional; settings: time 3 hrs
SH-SY5Y [16] = assay: Neuroprotective activity against glutamate-induced toxicity in human SH-SY5Y cells assessed as reduction in cell detachment at 0.01 uM pretreated for 1 hr followed by glutamate challenge measured after 24 hrs by phase-contrast light microscopic analysis; format: functional, cell-based; settings: time 25.0 hrs; procedure, shortened: as §3
SH-SY5Y [17] = assay: Neuroprotective activity against glutamate-induced toxicity in human SH-SY5Y cells assessed as reduction in G0/G1 phase cells at 0.01 uM pretreated for 1 hr followed by glutamate challenge measured after 24 hrs by propidium staining based flow cytometry; format: functional, cell-based; settings: time 25.0 hrs; procedure, shortened: as §2
SH-SY5Y [18] = assay: Neuroprotective activity against glutamate-induced toxicity in human SH-SY5Y cells assessed as reduction in grade 2 to 3 toxicity at 0.01 uM pretreated for 1 hr followed by glutamate challenge measured after 24 hrs by phase-contrast light microscopic analysis; format: functional, cell-based; settings: time 25.0 hrs; procedure, shortened: as §3
SH-SY5Y [19] = assay: Neuroprotective activity against glutamate-induced toxicity in human SH-SY5Y cells assessed as reduction in cell rounding at 0.01 uM pretreated for 1 hr followed by glutamate challenge measured after 24 hrs by phase-contrast light microscopic analysis; format: functional, cell-based; settings: time 25.0 hrs; procedure, shortened: as §3
SH-SY5Y [20] = assay: Neuroprotective activity against glutamate-induced toxicity in human SH-SY5Y cells assessed as reduction in ROS production at 0.01 uM by DCFH-DA staining based assay; format: functional, cell-based; settings: time 24.0 hrs, TDE = time-dependent effect
Procedure, shortened: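 Before treatment, SH-SY5Y cells loaded with DCFH-DA (5 μM, 30 min) and washed in PBS. Then 1 h compound pretreatment followed by glutamate 50 mM. Fluorescence read at 1 h or 24 h (ex 485, em 535 nm). Result expressed as % inhibition of glutamate-induced intracellular ROS. Mean ± SEM, 4 independent experiments in triplicate or quadruplicate.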

SMILES	MEC (Rattus norvegicus [1])	Activity (Rattus norvegicus [2])	Efficacy (Rattus norvegicus [3])	Efficacy (Rattus norvegicus [4])	Activity (Rattus norvegicus [5])	MEC (Rattus norvegicus [6])	further results
CCN(CC)/C(C)=N/C1=Nc2ccc(OC(F)(F)F)cc2CS1	inactive	inactive	inactive	inactive	inactive	inactive	
CCN(CC)/C(C)=N/C1=Nc2ccccc2SC1	inactive	inactive	inactive	inactive	inactive	inactive	
CCCN(CCC)/C(C)=N/C1=Nc2ccc(OC(F)(F)F)cc2CS1	0.01 µM	31%	0.01 µM	0.1 µM	17.8%	0.1 µM	
C/C(=N\C1=Nc2ccccc2SC1)N(C)C	inactive	inactive	inactive	inactive	inactive	inactive	
CCCNC(=S)NC1=Nc2ccccc2CS1	0.001 µM	inactive	0.001 µM	inactive	45.7%	inactive	
CN/C(C)=N/C1=Nc2ccccc2CS1	5 µM	40.1%	5 µM	1 µM	43.6%	0.1 µM	Activity (SH-SY5Y [7]): Active
NC1=Nc2ccc(OC(F)(F)F)cc2CS1	0.001 µM	inactive	0.001 µM	inactive	69.1%	inactive	
CN/C(C)=N/C1=Nc2ccccc2SC1	0.1 µM	33.2%	0.1 µM	100 µM	25.5%	100 µM	
C/C(=N\C1=Nc2ccccc2CS1)N(C)C	0.01 µM	78.4%	0.01 µM	0.01 µM	72.7%	0.01 µM	
Nc1nc2ccc(OC(F)(F)F)cc2s1 [RILUZOLE]							Activity (SH-SY5Y [8]): Dose-Dependent Effect; viability at 0.01 µM (SH-SY5Y [9]): 65%; Activity (SH-SY5Y [10]): Active; Activity (SH-SY5Y [11]): Active; Activity (SH-SY5Y [12]): Active; Activity (SH-SY5Y [13]): Active; Activity (SH-SY5Y [14]): Active; Activity (SH-SY5Y [15]): >20%; Activity (SH-SY5Y [16]): Active; Activity (SH-SY5Y [17]): Active; Activity (SH-SY5Y [18]): Active; Activity (SH-SY5Y [19]): Active; Activity (SH-SY5Y [20]): Tde
CCCN(CCC)/C(C)=N/C1=Nc2ccccc2SC1	inactive	53.5%	inactive	10 µM	inactive	10 µM	
